Reference: ChEMBL document CHEMBL4270599, “Synthesis of a 3'-C-ethynyl-β-d-ribofuranose purine nucleoside library: Discovery of C7-deazapurine analogs as potent antiproliferative nucleosides” (Eur J Med Chem, 2018)
pIC50: −log10 of the molar value.

What was measured:
[1] = test system: CCRF-CEM; assay: Antiproliferative activity against human CEM cells after 72 hrs by Coulter counter method; format: functional, cell-based
Outline: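 Cell count assay in 96-well microtiter plates; (5–7.5) × 10⁴ tumor cells per well plus test compound. Cells proliferated at 37 °C in humidified CO₂-controlled atmosphere, 48 h for murine leukemia L1210, 72 h for human lymphocytic CEM and cervix carcinoma HeLa. Counted by Coulter counter; IC₅₀ is the concentration that inhibits proliferation by 50%.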

[2] = test system: SR; assay: Cytotoxicity against human SR cells after 48 hrs by SRB assay; format: functional
[3] = test system: HCC 2998; assay: Cytotoxicity against human HCC2998 cells after 48 hrs by SRB assay; format: functional; conditions: HCC 2998, 48 h
[4] = test system: SF-539; assay: Cytotoxicity against human SF539 cells after 48 hrs by SRB assay; format: functional; conditions: SF-539, 48 h
[5] = test system: SNB-75; assay: Cytotoxicity against human SNB75 cells after 48 hrs by SRB assay; format: functional; conditions: SNB-75, 48 h
[6] = test system: SK-MEL-28; assay: Cytotoxicity against human SK-MEL-28 cells after 48 hrs by SRB assay; format: functional; conditions: SK-MEL-28, 48 h
[7] = test system: RXF 393; assay: Cytotoxicity against human RXF393 cells after 48 hrs by SRB assay; format: functional; conditions: RXF 393, 48 h
[8] = test system: MDA-MB-231; assay: Cytotoxicity against human MDA-MB-231 cells after 48 hrs by SRB assay; format: functional; conditions: MDA-MB-231, 48 h
[9] = test system: HL-60(TB); assay: Growth inhibition of human HL-60(TB) cells assessed as cell growth at 10^-8 M incubated for 48 hrs by sulforhodamine B assay relative to control; format: functional; conditions: HL-60, 48 h, read-out: Activity
[10] = test system: K562; assay: Growth inhibition of human K562 cells assessed as cell growth at 10^-8 M incubated for 48 hrs by sulforhodamine B assay relative to control; format: functional; conditions: K562, 48 h, read-out: Activity
[11] = test system: A549; assay: Growth inhibition of human A549/ATCC cells assessed as cell growth at 10^-8 M incubated for 48 hrs by sulforhodamine B assay relative to control; format: functional; conditions: A549, 48 h, read-out: Activity
[12] = test system: HOP-62; assay: Growth inhibition of human HOP62 cells assessed as cell growth at 10^-8 M incubated for 48 hrs by sulforhodamine B assay relative to control; format: functional; conditions: HOP-62, 48 h, read-out: Activity
[13] = test system: SF-539; assay: Growth inhibition of human SF539 cells assessed as cell growth at 10^-8 M incubated for 48 hrs by sulforhodamine B assay relative to control; format: functional; conditions: SF-539, 48 h, read-out: Activity
[14] = test system: IGROV-1; assay: Growth inhibition of human IGROV1 cells assessed as cell growth at 10^-8 M incubated for 48 hrs by sulforhodamine B assay relative to control; format: functional; conditions: IGROV-1, 48 h, read-out: Activity
[15] = test system: RXF 393; assay: Growth inhibition of human RXF393 cells assessed as cell growth at 10^-8 M incubated for 48 hrs by sulforhodamine B assay relative to control; format: functional; conditions: RXF 393, 48 h, read-out: Activity
[16] = test system: HOP-62; assay: Growth inhibition of human HOP62 cells assessed as cell growth at 10^-7 M incubated for 48 hrs by sulforhodamine B assay relative to control; format: functional; conditions: HOP-62, 48 h, read-out: Activity
[17] = test system: COLO 205; assay: Growth inhibition of human COLO205 cells assessed as cell growth at 10^-7 M incubated for 48 hrs by sulforhodamine B assay relative to control; format: functional; conditions: COLO 205, 48 h, read-out: Activity
[18] = test system: HCC 2998; assay: Growth inhibition of human HCC2998 cells assessed as cell growth at 10^-7 M incubated for 48 hrs by sulforhodamine B assay relative to control; format: functional; conditions: HCC 2998, 48 h, read-out: Activity
[19] = test system: SF-539; assay: Growth inhibition of human SF539 cells assessed as cell growth at 10^-7 M incubated for 48 hrs by sulforhodamine B assay relative to control; format: functional; conditions: SF-539, 48 h, read-out: Activity
[20] = test system: Malme-3M; assay: Growth inhibition of human MALME-3M cells assessed as cell growth at 10^-7 M incubated for 48 hrs by sulforhodamine B assay relative to control; format: functional; conditions: read-out: Activity
[21] = test system: HL-60(TB); assay: Growth inhibition of human HL-60(TB) cells assessed as cell growth at 10^-6 M incubated for 48 hrs by sulforhodamine B assay relative to control; format: functional; conditions: HL-60, 48 h, read-out: Activity
[22] = test system: RPMI-8226; assay: Growth inhibition of human RPMI8226 cells assessed as cell growth at 10^-6 M incubated for 48 hrs by sulforhodamine B assay relative to control; format: functional; conditions: RPMI-8226, 48 h, read-out: Activity
[23] = test system: OVCAR-5; assay: Growth inhibition of human OVCAR5 cells assessed as cell growth at 10^-6 M incubated for 48 hrs by sulforhodamine B assay relative to control; format: functional; conditions: OVCAR-5, 48 h, read-out: Activity
[24] = test system: OVCAR-8; assay: Growth inhibition of human OVCAR8 cells assessed as cell growth at 10^-6 M incubated for 48 hrs by sulforhodamine B assay relative to control; format: functional; conditions: OVCAR-8, 48 h, read-out: Activity
[25] = test system: SN12C; assay: Growth inhibition of human SN12C cells assessed as cell growth at 10^-6 M incubated for 48 hrs by sulforhodamine B assay relative to control; format: functional; conditions: read-out: Activity
[26] = test system: MDA-MB-231; assay: Growth inhibition of human MDA-MB-231 cells assessed as cell growth at 10^-6 M incubated for 48 hrs by sulforhodamine B assay relative to control; format: functional; conditions: MDA-MB-231, 48 h, read-out: Activity
[27] = test system: M14; assay: Growth inhibition of human M14 cells assessed as cell growth at 10^-5 M incubated for 48 hrs by sulforhodamine B assay relative to control; format: functional; conditions: M14, 48 h, read-out: Activity
[28] = test system: SK-MEL-28; assay: Growth inhibition of human SK-MEL-28 cells assessed as cell growth at 10^-5 M incubated for 48 hrs by sulforhodamine B assay relative to control; format: functional; conditions: SK-MEL-28, 48 h, read-out: Activity
[29] = test system: K562; assay: Growth inhibition of human K562 cells assessed as cell growth at 10^-4 M incubated for 48 hrs by sulforhodamine B assay relative to control; format: functional; conditions: K562, 48 h, read-out: Activity
[30] = test system: PC-3; assay: Growth inhibition of human PC3 cells assessed as cell growth at 10^-4 M incubated for 48 hrs by sulforhodamine B assay relative to control; format: functional; conditions: PC-3, 48 h, read-out: Activity
[31] = test system: 786-0; assay: Cytotoxicity against human 786-0 cells after 48 hrs by SRB assay; format: functional; conditions: 786-0, 48 h
[32] = read-out: pLC50 (the source's name) (converted)
[33] = read-out: LC50 (the source's name)

In the case of `C#C[C@@]1(O)[C@@H](CO)O[C@@H](n2ccc3c(N)ncnc32)[C@@H]1O`, the pIC50 [1] was 6.15, the TGI ([2]; read-out: TGI) was > 100 µM and the GI50 ([2]; read-out: pGI50 (converted)) was 0.813 µM. The CC50 [2, 32] was > 100 µM, the TGI ([2]; read-out: pTGI) was > 100 µM and the TGI ([3]; read-out: TGI) was 3.12 µM. It also gave a GI50 ([3]; read-out: pGI50 (converted)) of 1.45 µM, a CC50 [3, 32] of 6.76 µM and a TGI ([3]; read-out: pTGI (converted)) of 3.09 µM. The CC50 [4, 33] was 11.6 µM, the TGI ([4]; read-out: TGI) was 4.44 µM and the GI50 ([4]; read-out: pGI50 (converted)) was 1.91 µM. The CC50 [4, 32] was 11.7 µM, the TGI ([4]; read-out: pTGI (converted)) was 4.47 µM and the TGI ([5]; read-out: TGI) was 3.84 µM. The GI50 ([5]; read-out: pGI50 (converted)) was 1.82 µM, the TGI ([5]; read-out: pTGI (converted)) was 3.8 µM and the CC50 [6, 33] was > 100 µM. It also gave a TGI ([6]; read-out: TGI) of 20.2 µM, a GI50 ([6]; read-out: pGI50 (converted)) of 3.98 µM and a TGI ([6]; read-out: pTGI (converted)) of 20 µM. For the same compound, the TGI ([7]; read-out: TGI) was 4.6 µM, the GI50 ([7]; read-out: pGI50 (converted)) was 1.91 µM and the CC50 [7, 32] was 12.9 µM. The TGI ([7]; read-out: pTGI (converted)) was 4.57 µM, the TGI ([8]; read-out: TGI) was 5.89 µM and the GI50 ([8]; read-out: pGI50 (converted)) was 1.51 µM. The CC50 [8, 32] was 83.2 µM, the TGI ([8]; read-out: pTGI (converted)) was 5.89 µM and the growth at 0.01 µM [9] was 97%. For the same compound, the growth at 0.01 µM [10] was 103%, the growth at 0.01 µM [11] was 100% and the growth at 0.01 µM [12] was 87%. The growth at 0.01 µM [13] was 92%, the growth at 0.01 µM [14] was 101% and the growth at 0.01 µM [15] was 99%. The growth at 0.1 µM [16] was 103%, the growth at 0.1 µM [17] was 97% and the growth at 0.1 µM [18] was 93%. It also gave a growth at 0.1 µM [19] of 103%, a growth at 0.1 µM [20] of 97% and a growth at 1 µM [21] of 68%. For the same compound, the growth at 1 µM [22] was 44%, the growth at 1 µM [23] was 106% and the growth at 1 µM [24] was 51%. For the same compound, the growth at 1 µM [25] was 45%, the growth at 1 µM [26] was 66% and the growth at 10 µM [27] was -80%. For the same compound, the growth at 10 µM [28] was 21%, the growth at 100 µM [29] was 2% and the growth at 100 µM [30] was -62%. The TGI ([31]; read-out: TGI) was 6.15 µM, the GI50 ([31]; read-out: pGI50 (converted)) was 1.62 µM and the LC50 (lethal concentration, 50% cell kill) ([31]; read-out: pLC50 (converted)) was 25.7 µM. The TGI ([31]; read-out: pTGI (converted)) was 6.17 µM.
